# Assay results: ChEMBL document CHEMBL3425488, “Novel histone deacetylase inhibitors induce growth arrest, apoptosis, and differentiation in sarcoma cancer stem cells” (J Med Chem, 2015)
# Activity calls are given as the source filed them. The calls are words filed in the database; no cut-off is given here.
# Experiments:
# [1] = molecular target: Histone deacetylase 4 (Homo sapiens, UniProt P56524); assay: Inhibition of recombinant HDAC4 (unknown origin) by homogeneous fluorescence release assay
# Summary of the method: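 Isoform enzyme assay run in 10-dose IC50 mode. Compounds were serially diluted 3-fold starting from 50 μM solutions.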
# [2] = molecular target: Histone deacetylase 5 (Homo sapiens, UniProt Q9UQL6); assay: Inhibition of recombinant HDAC5 (unknown origin) by homogeneous fluorescence release assay
# Summary of the method: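 Recombinant HDAC isoform panel (HDAC1−11), tested in 10-dose IC50 mode with 3-fold serial dilution starting from 50 μM solutions.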
# [3] = test system: RD; assay: Cytotoxicity against human RD cells assessed as cell viability after 72 hrs by MTT assay; type: functional, cell-based
# Summary of the method: (§1)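 Sarcosphere-derived CSC cultures exposed 72 h to concentrations from 100 μM down to 0.1 μM. Viability compared with DMSO-only treated cells. IC50 calculated by linear regression.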
# [4] = test system: A204; assay: Cytotoxicity against human A204 cells assessed as cell viability after 72 hrs by MTT assay; type: functional, cell-based; summary of the method: as §1
# [5] = test system: A673; assay: Cytotoxicity against human A673 cells assessed as cell viability after 72 hrs by MTT assay; type: functional, cell-based; summary of the method: as §1
# [6] = test system: HOS; assay: Antiproliferative activity against HOS cells after 24 to 72 hrs by […] dye exclusion assay; type: functional, cell-based; conditions: Homo sapiens
# Summary of the method: (§2)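 Sarcosphere-derived CSCs, dissociated to single cells, plated at 50000/well in complete IMDM for adhesion. After 24 h, exposed to 0.5, 1 and 2 μM. Viable cells counted by dye exclusion at 24, 48 and 72 h. Growth inhibition is expressed relative to DMSO-treated controls. Three experiments in duplicate.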
# [7] = test system: SK-ES1; assay: Antiproliferative activity against human SK-ES-1 cells after 24 to 72 hrs by […] dye exclusion assay; type: functional, cell-based; summary of the method: as §2
# [8] = test system: A673; assay: Antiproliferative activity against human A673 cells after 24 to 72 hrs by […] dye exclusion assay; type: functional, cell-based; summary of the method: as §2
# [9] = molecular target: T1, Protein deacetylase HDAC6 (Homo sapiens) (UniProt Q9UBN7); assay: Inhibition of HDAC6 in human MG63 cells assessed as upregulation of acetyl-tubulin level at 0.5 to 2 uM after 24 hrs by Western blot analysis relative to control; type: cell-based; conditions: MG-63
# T1 sequence (whole entry): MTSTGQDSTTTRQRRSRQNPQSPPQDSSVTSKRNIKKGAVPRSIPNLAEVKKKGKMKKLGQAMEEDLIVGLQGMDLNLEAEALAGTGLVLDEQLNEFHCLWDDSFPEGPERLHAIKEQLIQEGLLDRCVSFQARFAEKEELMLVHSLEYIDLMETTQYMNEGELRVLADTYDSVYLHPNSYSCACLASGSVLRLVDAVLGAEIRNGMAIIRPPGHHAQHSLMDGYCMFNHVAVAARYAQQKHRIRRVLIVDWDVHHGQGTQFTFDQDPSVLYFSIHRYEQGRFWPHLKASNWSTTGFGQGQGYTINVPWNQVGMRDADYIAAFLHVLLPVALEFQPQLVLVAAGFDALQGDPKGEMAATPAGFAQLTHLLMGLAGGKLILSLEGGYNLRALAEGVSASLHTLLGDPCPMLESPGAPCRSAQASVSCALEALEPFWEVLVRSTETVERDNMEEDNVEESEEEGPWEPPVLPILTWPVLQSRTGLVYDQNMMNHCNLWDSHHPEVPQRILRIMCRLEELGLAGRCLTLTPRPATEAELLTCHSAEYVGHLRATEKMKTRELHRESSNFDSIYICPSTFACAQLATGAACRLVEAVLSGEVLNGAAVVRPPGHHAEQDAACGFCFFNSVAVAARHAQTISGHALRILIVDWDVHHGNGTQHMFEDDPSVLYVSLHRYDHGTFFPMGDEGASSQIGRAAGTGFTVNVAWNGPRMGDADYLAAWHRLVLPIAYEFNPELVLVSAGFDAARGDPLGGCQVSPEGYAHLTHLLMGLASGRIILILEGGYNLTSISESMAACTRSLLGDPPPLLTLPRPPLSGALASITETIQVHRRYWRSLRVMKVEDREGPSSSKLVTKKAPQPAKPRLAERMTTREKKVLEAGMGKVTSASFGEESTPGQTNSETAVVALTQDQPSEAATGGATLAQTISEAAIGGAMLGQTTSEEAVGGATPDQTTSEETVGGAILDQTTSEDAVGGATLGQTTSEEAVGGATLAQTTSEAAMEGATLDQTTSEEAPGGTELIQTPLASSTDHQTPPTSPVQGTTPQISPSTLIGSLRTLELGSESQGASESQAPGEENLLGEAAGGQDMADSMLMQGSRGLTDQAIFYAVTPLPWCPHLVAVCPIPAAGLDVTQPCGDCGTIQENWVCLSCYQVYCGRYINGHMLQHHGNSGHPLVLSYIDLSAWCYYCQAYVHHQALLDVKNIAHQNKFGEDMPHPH
# Summary of the method: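 MG-63 sarcosphere-derived CSCs treated 24 h with 0.5 and 2 μM. Acetyl-tubulin measured by Western blot with densitometry normalized to TBP and expressed as index versus negative control.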
# [10] = test system: MG-63; assay: Induction of apoptosis in human MG63 cells assessed as formation of apoptotic bodies after 48 hrs by Hoechst 33258 staining-based fluorescence microscopic analysis; type: functional, cell-based
# Summary of the method: (§3)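 Dissociated sarcospheres seeded on glass coverslips in complete IMDM and exposed to 0.5, 1 and 2 μM for 48 h; untreated cells as negative control. Fixed in methanol/acetic acid (3:1), then stained with 2.25 μg/mL Hoechst 33258 for 10 min at rt in the dark. Apoptotic-body nuclei counted over at least five fields (20× objective) and reported as percentage of cells.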
# [11] = test system: HOS; assay: Induction of apoptosis in HOS cells at 1 to 2 uM after 48 hrs by Hoechst 33258 staining-based fluorescence microscopic analysis; type: functional, cell-based; conditions: Homo sapiens; summary of the method: as §3
# [12] = test system: SK-ES1; assay: Induction of apoptosis in human SK-ES-1 cells at 1 to 2 uM after 48 hrs by Hoechst 33258 staining-based fluorescence microscopic analysis; type: functional, cell-based; summary of the method: as §3
# [13] = test system: A673; assay: Induction of apoptosis in human A673 cells at 1 to 2 uM after 48 hrs by Hoechst 33258 staining-based fluorescence microscopic analysis; type: functional, cell-based; summary of the method: as §3
# Sequence of Histone deacetylase 4 (P56524 whole entry, canonical isoform): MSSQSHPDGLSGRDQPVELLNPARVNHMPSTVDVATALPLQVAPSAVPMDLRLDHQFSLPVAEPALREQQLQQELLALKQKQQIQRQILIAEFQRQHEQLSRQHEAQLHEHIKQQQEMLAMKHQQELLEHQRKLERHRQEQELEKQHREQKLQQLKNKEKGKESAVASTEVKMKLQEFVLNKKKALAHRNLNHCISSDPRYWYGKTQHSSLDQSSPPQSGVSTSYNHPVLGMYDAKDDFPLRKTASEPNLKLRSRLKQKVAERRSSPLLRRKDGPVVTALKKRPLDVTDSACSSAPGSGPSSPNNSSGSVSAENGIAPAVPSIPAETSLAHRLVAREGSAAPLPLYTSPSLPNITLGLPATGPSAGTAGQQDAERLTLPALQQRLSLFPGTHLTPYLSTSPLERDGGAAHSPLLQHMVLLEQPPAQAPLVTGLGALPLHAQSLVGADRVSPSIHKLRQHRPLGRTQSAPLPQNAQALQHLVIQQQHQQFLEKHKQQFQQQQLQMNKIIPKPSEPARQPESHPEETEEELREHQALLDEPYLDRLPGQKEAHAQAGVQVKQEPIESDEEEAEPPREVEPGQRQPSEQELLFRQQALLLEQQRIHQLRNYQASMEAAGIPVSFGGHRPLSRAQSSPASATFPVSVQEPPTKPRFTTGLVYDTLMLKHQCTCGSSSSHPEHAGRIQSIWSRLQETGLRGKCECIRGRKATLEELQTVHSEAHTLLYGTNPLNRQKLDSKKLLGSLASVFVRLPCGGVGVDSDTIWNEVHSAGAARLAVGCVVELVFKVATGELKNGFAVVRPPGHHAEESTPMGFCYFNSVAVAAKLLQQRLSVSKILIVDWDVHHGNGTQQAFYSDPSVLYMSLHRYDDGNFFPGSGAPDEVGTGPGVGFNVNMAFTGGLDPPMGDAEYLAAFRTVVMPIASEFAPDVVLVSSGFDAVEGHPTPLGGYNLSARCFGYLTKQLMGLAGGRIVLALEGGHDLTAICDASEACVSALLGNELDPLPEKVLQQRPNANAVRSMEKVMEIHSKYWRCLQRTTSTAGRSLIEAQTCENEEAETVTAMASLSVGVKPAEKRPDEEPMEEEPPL
# Sequence of Histone deacetylase 5 (Q9UQL6 whole entry, canonical isoform): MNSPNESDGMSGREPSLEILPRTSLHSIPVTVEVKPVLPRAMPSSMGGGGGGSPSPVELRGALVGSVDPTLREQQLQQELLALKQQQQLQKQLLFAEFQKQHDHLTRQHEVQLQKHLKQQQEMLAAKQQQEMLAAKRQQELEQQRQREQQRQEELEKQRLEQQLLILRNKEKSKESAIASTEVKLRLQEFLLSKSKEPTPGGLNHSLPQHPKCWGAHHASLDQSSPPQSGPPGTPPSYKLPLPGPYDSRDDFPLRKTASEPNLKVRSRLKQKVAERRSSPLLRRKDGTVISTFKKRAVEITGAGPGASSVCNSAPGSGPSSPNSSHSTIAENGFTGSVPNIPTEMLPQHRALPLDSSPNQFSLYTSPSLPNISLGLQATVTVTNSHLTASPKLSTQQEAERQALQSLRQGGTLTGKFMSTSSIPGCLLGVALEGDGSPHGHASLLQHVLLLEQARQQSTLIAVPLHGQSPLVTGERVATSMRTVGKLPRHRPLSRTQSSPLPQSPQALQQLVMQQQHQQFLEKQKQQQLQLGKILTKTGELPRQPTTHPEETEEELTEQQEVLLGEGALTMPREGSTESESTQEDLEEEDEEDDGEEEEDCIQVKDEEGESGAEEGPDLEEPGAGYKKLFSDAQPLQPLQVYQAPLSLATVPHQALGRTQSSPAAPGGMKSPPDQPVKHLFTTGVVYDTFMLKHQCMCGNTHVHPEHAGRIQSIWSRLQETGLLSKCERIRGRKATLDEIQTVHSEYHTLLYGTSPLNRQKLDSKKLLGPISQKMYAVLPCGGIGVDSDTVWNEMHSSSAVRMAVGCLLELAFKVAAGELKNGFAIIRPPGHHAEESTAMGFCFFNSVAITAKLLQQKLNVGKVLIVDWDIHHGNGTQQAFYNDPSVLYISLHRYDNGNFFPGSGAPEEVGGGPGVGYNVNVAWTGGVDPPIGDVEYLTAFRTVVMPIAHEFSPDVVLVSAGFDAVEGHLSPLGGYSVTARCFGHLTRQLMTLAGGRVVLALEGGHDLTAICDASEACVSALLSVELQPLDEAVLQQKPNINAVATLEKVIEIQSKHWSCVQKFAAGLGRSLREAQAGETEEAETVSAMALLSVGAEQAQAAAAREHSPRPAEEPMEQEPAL
Structure (SMILES),IC50 [1] [µM],IC50 [2] [µM],Activity [3],Activity [4],Activity [5],Activity [6],Activity [7],Activity [8],inhibition [9],Activity [10],Activity [11],Activity [12],Activity [13]
O=C(CCCCSc1nc(-c2ccc(-c3ccccc3)cc2)cc(=O)[nH]1)NO,> 50,> 50,Dose-dependent effect,Dose-dependent effect,Dose-dependent effect,Dose-dependent effect,Dose-dependent effect,Dose-dependent effect,Active,Dose-dependent effect,Active,Active,Active
O=C(/C=C/c1ccc(NC(=O)C(Cc2ccccc2)c2ccccc2)cn1)NO (stereo unspecified),11.7,9.37,Dose-dependent effect,Dose-dependent effect,Dose-dependent effect,Dose-dependent effect,Dose-dependent effect,Dose-dependent effect,Active,Dose-dependent effect,Active,Active,Active
